The chains are these.
B1: tRNA (parent)
chain: GUUCCGUUGGCGUAAUGGUAACGCGUCUCCCUCCUAAGGAGAAGACUGCGGGUUCGAGUCCCGUACGGAACG

Fewer inactive variants are shown than the library holds.

The variants in this data set derive from B1. Description: yeast fitness relative to wild type (ratio to wild type); higher = fitter; tRNA-Arg(CCU), competitive growth, 37 C, YPD. In outline: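 Genotype frequency changes were the basis for Darwinian fitness relative to wild type. The frequencies came from 100-nucleotide paired-end sequencing of gene amplicons from the start population and each end population of pooled yeast strains with tRNA-Arg(CCU) gene variants at the native locus. Competition ran in YPD at 37°C for 24 hours in six replicates, genotypes needed ≥ 100 starting reads, and estimates < 0.5 were set to 0.5.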
As for GUUCCGUUGGCGUAAUGGUAAGGCGUCUCCCUCCUAAGGAGAAGACAGCGGGUUCGAGUCCCGUACAGAACG [C22G U47A G67A], the yeast fitness was at most 0.5.
For GUACCGUUGGCGUAAUGGUAACGCGUCUCCCUCCUAAGGGGAAGACUGCGGGAUCGAGUCCCGUACGGAACG [U3A A40G U53A], the yeast fitness is at most 0.5.
Take GUUCCGUUGGCGUAAUGGUAACGCGACUCCCUCCUAAGGAGAAGACUGCGGGUUCGAGUCCCCUACGGUACG [U26A G63C A69U]: the yeast fitness came out at 0.527.
Consider GUUCCGCUGGCGUAAUGGUAGCGCGUCUCCCUCCUAAGGACAAGACUGCGGGCUCGAGUCCCGAACGGAACG [U7C A21G G41C U53C U64A], for which the yeast fitness was at most 0.5.
As for GUUUCGUUGGCGUAAUGGUAACCCGUCUCCCUCCUAAGGAGAAGACUGCGGGUUCGAGUCCCGUACGGAACG [C4U G23C], the yeast fitness was determined as 0.716.
For GUUCCGAAGGGGUAAUGGUAACGCGUCUCCCUCCUAAGGAGAAGACUGCGGGUUCAAGUCCCGUACGGUACG [U7A U8A C11G G56A A69U], the yeast fitness was 0.548.
For the variant GUUCCAUUGGCGUAAUAGGAACGCGUCUCCCUCCUAAGGAGAAGACUGCGGGUUCGAGUCCCGUACGGUACG [G6A G17A U19G A69U], the yeast fitness is 0.595.
Turning to GUUCCGUUGGCGUAAUGGUAACGCGUCUCCCUACUAAGCACAACACUGCGGGUUCGAGUCCCGUACGGCACG [C33A G39C G41C G44C A69C], the yeast fitness amounted to 0.577.
For the variant GUUCCGUUGCCGUAAUGGUAACGCGUGUCCCUCCUAAGGAGCAGACUGAGGGUUCGAGUCCCGUACGGCACG [G10C C27G A42C C49A A69C], the yeast fitness was at most 0.5.
For GUUCCAUUGGCGUAAUGGUCACGCGUCUCCCUCCUAAGGAGAAGAGUGCGGGUUCGAGUCCCGUACGGAACG [G6A A20C C46G], the yeast fitness came to 0.696.
As to GUUCCGUUGGCGUAGUGGUAACGCGUCUCCCUCCUAAGGAGAAGACUCCGAGUUCGAGUCCCGUCCGGAACG [A15G G48C G51A A65C], the yeast fitness is at most 0.5.
GUUCCGUUGGCGUAAUGGUAACGCGUCUGCCUCCUAAGGAGAAGACUGUGGGUUCGAGUCCCAUACGGAACG [C29G C49U G63A]: the yeast fitness came out at 0.513.
The figure for GUUCCGUUGGCGUAAUGGGAACGCGUCUCCCUCCUAAGGAGAAGACUGCGGGUUCGAGUCCCGUACGGUACG [U19G A69U] is 0.892; for GUUCCGUCGGCGUAAUGGUAACGCGUCUCCCCCCUAAGGAGAAGAGUGCGGGUUCGAGUCCCGUACCGAACG [U8C U32C C46G G67C] it is at most 0.5; for GUUUCGUUGGCGUAAUGGUAACGCGACUCCCUCCUAAGGAGAAGACUGCGGCUUCGAGUCCCGUACGGAACG [C4U U26A G52C] it is 0.569.
The figure for GUUCCGUUAGCGUAAUGGUAUCGGGUCACCCUCCUAAGGAGAAGACUGCGGGUUCGAGUGCCGUACGGACCG [G9A A21U C24G U28A C60G A70C] is at most 0.5; for GUUCCGUUGGCGUAAUGGUAACGCGUCUCCCUCCUAGGGAGAAGACUGCGGGUUCGAGUCCCGUACCGAACG [A37G G67C] it is 0.79.
Take GUUCCGUUGGCGUGAUGGUAACGCGUCUCCCUCCUAAGGAGACGACUGCGGCUUCGAGUCCCGUACGGAACG [A14G A43C G52C]: the yeast fitness was at most 0.5.
The same measure for GUUUCGUUGGCGUAAUGGUAACGCGUCUCCCUCCUAAGGGGAAGACUGCGGGGUCGCGUGCCGUUCGGAACG [C4U A40G U53G A57C C60G A65U]: 0.583.
The figure for GUUCCGUUGGCGAAAUGGUAACGCGUGUCCCUCCUAAGGAGAAGACUGCGGGUUCGAGCCCCGUACGGAACG [U13A C27G U59C] is at most 0.5.
Consider GUUCCGUUGGUGUAAUGGUAGCGCGUCUCCCUCCUAAGGAGAAGACUGCGGGUUCGAGUCCCGCACGGAACG [C11U A21G U64C], for which the yeast fitness is 0.945.
Regarding GUUCCGUUGGCGUAGUGGUAACCCGUCACCCUCCUAAGGAGAAGACUGCGGGUUCGAGUCCCGUACGGAACG [A15G G23C U28A], the yeast fitness is at most 0.5.
For the variant GUUCCGUUGGCGUAAUGGUAACGCGUUUCCUUCCUAAGGAGAAGACUGCGGAUUCGAGUCCCGUACGGAACG [C27U C31U G52A], the yeast fitness came out at 0.639.
As to GUUCCGUUGGCGUAAUGGUAACGCGUCUCCCUCCUAAGGAGAUGACUGCGGGUUCGAGUCCCGUACGAAACG [A43U G68A], the yeast fitness stood at 0.669.
As for GUUCCGUUGGCGGAAUGGUAACGCGUAUCCCUCCUAAGGAGAAGACUGCGGGUUCGAGUCCCGUACGGAACG [U13G C27A], the yeast fitness amounted to 0.628.
For the variant GUUCCGUUGGCGUAAUGGUAACGCGUCUACCUCCUAAGGAGAAGAUUGCGGGUUCGAGUCCCGUACGGAACG [C29A C46U], the yeast fitness turned out to be 0.724.
As to GUUCCGUUGGCGUAAUGGUAACGCGUCUCCCUCCUAAGGUGGAGACUGCGGGUUCGAGUCCCGUACGGAACG [A40U A42G], the yeast fitness came to 0.983.
The same measure for GUCCCCUUGGCGUUAUGGUAACGCAUCUCCCUCCUAAAGAGAAGACAGCGGGUUCGAGUCCCGUACGGAACG [U3C G6C A14U G25A G38A U47A]: at most 0.5.
As to GUUACGUUGGCGUAAUGGUAACGCGUCUCCAUGCUAAGGAGAAGACAGCGGGUUCGAGUCCCGUCCGGAACG [C4A C31A C33G U47A A65C], the yeast fitness worked out at 0.627.
For GUUCCGUUGGCGUAAUGGUAACGCGUCUCCCUCCUAAGGAGAAGACUGCGGGUUUGAGUCCCGUACGAAACG [C55U G68A], the yeast fitness worked out at 0.765.
Consider GUUCCGUUGGCGUAUUGGUAACGCGUCUCCCUCCUAAGGAGAAGACUGCGGGAUCGAGUCCAGUACGGAACG [A15U U53A C62A], for which the yeast fitness was at most 0.5.
Take GUUCCGUUGGCGGAAUGGUAACGCGUCUCCCUCCUACGGAGAAGACUGCGGGUUCGAGUCCCGUACGGAACG [U13G A37C]: the yeast fitness was 0.65.
As for GUUCAGUUGGCGUAAUGGUAACGCGUCUCCCUCCUAAGGAGAAGACUGCCGGUUCGAGUCCCGCACGGAACG [C5A G50C U64C], the yeast fitness came out at 0.73.
Turning to GUUCCGUUGGCGUAUUGAUAACGCGUAUCCCUCCUAAGGAGAAGACUGCGGGUUCGAGUCCCGUACGGAACG [A15U G18A C27A], the yeast fitness was determined as 1.03.
Turning to GUUACGUUGGCGUAAUGGUAACGCGUGUCCCUCGUAUGGAGAAGACUGCGGGUUCGAGUCCCGAACGGAACG [C4A C27G C34G A37U U64A], the yeast fitness is at most 0.5.
In the case of GUUUCGUUGGCGUAAUGGUAACGCGUCUCCCUCCUAAGCAGAAGACUGCGGGUUCGAGGCCAGUACGGAACG [C4U G39C U59G C62A], the yeast fitness is at most 0.5.
For the variant GUACCGUUGGGGUCAUGGUAACGCGUCUCCCUCCUAAGGAGAAGACUGCGGGUUCGAGUCCUGUACCGAACG [U3A C11G A14C C62U G67C], the yeast fitness was at most 0.5.
Take GUUCCGGUGGCGUGAUGGUAAUGCGUCUCCCUCCUAAAGAGAAGACUGCGGGUUAGAGUCCCGUACAGAACG [U7G A14G C22U G38A C55A G67A]: the yeast fitness is at most 0.5.

The values above are taken from the RNAGym collection of RNA variant scans (doi:10.1126/science.aae0568).
